Results as given in ChEMBL document CHEMBL2010778, “Thiadiazoles as new inhibitors of diacylglycerol acyltransferase type 1” (Bioorg Med Chem Lett, 2012).

Legend:
[1] = molecular target: T1, Diacylglycerol O-acyltransferase 1 (Homo sapiens, UniProt O75907); assay: Inhibition of human recombinant DGAT1 expressed in baculovirus infected Sf9 cells after 60 mins by scintillation counting method
T1 sequence (O75907 whole entry): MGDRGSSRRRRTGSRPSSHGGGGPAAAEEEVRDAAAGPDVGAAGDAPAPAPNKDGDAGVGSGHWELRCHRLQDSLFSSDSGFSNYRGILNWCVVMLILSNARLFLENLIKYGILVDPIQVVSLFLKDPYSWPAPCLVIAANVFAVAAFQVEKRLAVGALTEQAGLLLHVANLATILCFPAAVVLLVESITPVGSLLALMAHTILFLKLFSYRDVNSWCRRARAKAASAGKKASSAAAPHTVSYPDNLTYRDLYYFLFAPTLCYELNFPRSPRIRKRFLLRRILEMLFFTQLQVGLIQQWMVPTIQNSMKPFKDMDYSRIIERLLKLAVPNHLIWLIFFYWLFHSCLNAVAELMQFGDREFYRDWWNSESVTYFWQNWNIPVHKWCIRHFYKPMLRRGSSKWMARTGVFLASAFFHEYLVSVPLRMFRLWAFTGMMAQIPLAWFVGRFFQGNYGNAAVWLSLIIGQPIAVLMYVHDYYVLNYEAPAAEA

[2] = Metabolic stability in mouse hepatic microsomes assessed as compound metabolism after 20 mins; type: ADME; conditions: liver microsomes, read-out: Drug metabolism
Method in brief: (§1)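 Compound was incubated for 20 min with human or mouse hepatic microsomal fraction. % liability is the disappearance of parent compound at the end of the incubation.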

[3] = Permeability across human Caco2 cell membrane; type: ADME, cell-based; conditions: Caco-2, read-out: permeability
[4] = Metabolic stability in human hepatic microsomes assessed as compound metabolism after 20 mins; type: ADME; conditions: liver microsomes, read-out: Drug metabolism; method in brief: as §1
Mus musculus = assay: Antihyperlipidemic activity in C57BL/6J mouse assessed as inhibition of rise in plasma triglyceride level at 1 mg/kg, po administered 1 hr before lipid challenge; type: functional
Method in brief: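 Fasted male C57Bl/6J mice (n = 10/group) were dosed orally at 1 mg/kg in 0.5% methylcellulose/1% DMSO (10 mL/kg), 1 h before a 100 µL corn oil or water bolus. Blood was taken by intracardiac puncture under isoflurane 1 h after the challenge, and plasma triglycerides were measured with a commercial kit. Inhibition of the TG rise was assessed against vehicle by one-way ANOVA with Dunnett test.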

[5] = Plasma concentration in C57BL/6J mouse at 1 mg/kg, po administered 1 hr before lipid challenge measured after 1 hr post dose; type: ADME, organism-based; design: dose 1 mg/kg, route oral

| Compound | IC50 [1] | metabolised at 20 min [2] | Papp [3] | metabolised at 20 min [4] | concentration at 1 h [5] | inhibition in vivo at 1 mg/kg (Mus musculus) |
| --- | --- | --- | --- | --- | --- | --- |
| CS(=O)(=O)c1nnc(NC(=O)c2ccc([C@H]3CC[C@H](CC(=O)O)CC3)cc2)s1 | > 10 µM | – | – | – | – | – |
| O=C(O)CC1CCC(c2ccc(Nc3nnc(Cc4ccccc4)s3)cc2)CC1 (mixture of isomers) | > 10 µM | – | – | – | – | – |
| CC(C)[C@H](NC(=O)c1ccc(-c2ccc(Nc3nnc(Cc4ccccc4)s3)cc2)cc1)C(=O)O | – | – | 0.04 ×10⁻⁶ cm/s | – | – | – |
| CN(C(=O)c1ccc([C@H]2CC[C@H](CC(=O)O)CC2)cc1)c1nnc(Cc2ccccc2)s1 | > 10 µM | – | – | – | – | – |
| O=C(O)C[C@H]1CC[C@H](c2ccc(C(=O)Nc3nnc(Cc4ccccc4F)s3)cc2)CC1 | – | 4% | 7.5 ×10⁻⁶ cm/s | 0% | – | 120% |

Second part, led by results:

| IC50 [1] | metabolised at 20 min [2] | Papp [3] | metabolised at 20 min [4] | concentration at 1 h [5] | Compound | inhibition in vivo at 1 mg/kg (Mus musculus) |
| --- | --- | --- | --- | --- | --- | --- |
| – | 10% | 12 ×10⁻⁶ cm/s | 1% | – | O=C(O)C[C@H]1CC[C@H](c2ccc(C(=O)Nc3nnc(Cc4cccc(F)c4)s3)cc2)CC1 | 107% |
| – | 5% | 11.2 ×10⁻⁶ cm/s | 0% | 79.1 ng/mL | O=C(O)C[C@H]1CC[C@H](c2ccc(C(=O)Nc3nnc(Cc4ccccc4)s3)cc2)CC1 | 95% |
| – | 14% | 8 ×10⁻⁶ cm/s | 6% | – | O=C(O)C[C@H]1CC[C@H](c2ccc(C(=O)Nc3nnc(Cc4cccc(Cl)c4)s3)cc2)CC1 | 101% |
